Activity calls are given as the source filed them. The calls are words filed in the database; no cut-off is given here.
Legend:
[1] = tested on: Rattus norvegicus; assay: Drug uptake in Sprague-Dawley rat assessed as radioactivity in liver protein at 4.6 to 23 mmol/kg, ip measured up to 24 hrs by scintillation counting; format: ADME, organism-based; details: in vivo
Procedure, shortened: (§1)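 Male Sprague-Dawley rats, 100-120 g, fasted overnight. [1-14C]Halothane in olive oil (50 µCi/kg) given ip at 4.6, 11.5 or 23.0 mmol/kg. Rats killed at 0.5-24 h. Lipid fraction isolated from 1 g liver by the Folch method; DNA fraction by the Irving-Veazey method; proteins handled as for binding. Radioactivity counted by liquid scintillation. Means of six rats.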

[2] = tested on: Rattus norvegicus; assay: Drug uptake in Sprague-Dawley rat assessed as radioactivity in DNA fraction at 4.6 to 23 mmol/kg, ip measured up to 24 hrs by scintillation counting; format: ADME, organism-based; details: in vivo; procedure, shortened: as §1
[3] = tested on: Rattus norvegicus; assay: Drug uptake in Sprague-Dawley rat assessed as radioactivity in lipid fraction at 4.6 to 23 mmol/kg, ip measured at 1 to 6 hrs by scintillation counting; format: ADME, organism-based; details: in vivo; procedure, shortened: as §1
[4] = tested on: Rattus norvegicus; assay: Drug uptake in Sprague-Dawley rat assessed as radioactivity in lipid fraction at 4.6 to 23 mmol/kg, ip measured at 6 to 8 hrs by scintillation counting; format: ADME, organism-based; details: in vivo; procedure, shortened: as §1
[5] = tested on: Rattus norvegicus; assay: Toxicity in phenobarbital pretreated Sprague-Dawley rat assessed as mortality at 23 mmol/kg, ip measured up to 24 hrs; format: organism-based; details: in vivo
Procedure, shortened: (§2)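 Male Sprague-Dawley rats, 100-120 g, fasted overnight before dosing and fed afterwards. Some received phenobarbital sodium 80 mg/kg ip in water for 3 days and were used on day 4. [1-14C]halothane in olive oil, 50 µCi/kg, was given ip. Mortality was recorded over the sacrifice schedule of 0.5-24 h, with six rats per time point. Vehicle controls received olive oil.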

[6] = tested on: Rattus norvegicus; assay: Toxicity in phenobarbital pretreated Sprague-Dawley rat assessed as mortality at 11.5 mmol/kg, ip measured up to 24 hrs; format: organism-based; details: in vivo; procedure, shortened: as §2
[7] = tested on: Rattus norvegicus; assay: Toxicity in phenobarbital pretreated Sprague-Dawley rat assessed as mortality at 4.6 mmol/kg, ip measured up to 24 hrs; format: organism-based; details: in vivo; procedure, shortened: as §2
[8] = tested on: Rattus norvegicus; assay: Toxicity in Sprague-Dawley rat assessed as mortality at 23 mmol/kg, ip measured up to 24 hrs; format: organism-based; details: in vivo; procedure, shortened: as §2
[9] = tested on: Rattus norvegicus; assay: Toxicity in Sprague-Dawley rat assessed as mortality at 11.5 mmol/kg, ip measured up to 24 hrs; format: organism-based; details: in vivo; procedure, shortened: as §2
[10] = tested on: Rattus norvegicus; assay: Toxicity in Sprague-Dawley rat assessed as mortality at 4.6 mmol/kg, ip measured up to 24 hrs; format: organism-based; details: in vivo; procedure, shortened: as §2
[11] = tested on: Rattus norvegicus; assay: Toxicity in Sprague-Dawley rat assessed as liver necrosis at 4.6 mmol/kg, ip measured after 0.5 to 24 hrs; format: organism-based; details: in vivo
Procedure, shortened: (§3)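 Normal or phenobarbital-pretreated male Sprague-Dawley rats dosed ip with [14C]halothane in olive oil; controls received the vehicle. Rats killed by cervical dislocation 0.5-24 h after dosing. Liver slices fixed in 10% buffered formalin (pH 7.0) and paraffin-embedded. 6-µm sections stained with H&E and read by light microscopy. Necrosis graded on a 0-4+ scale. Six rats per time point.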

[12] = tested on: Rattus norvegicus; assay: Toxicity in phenobarbital pretreated Sprague-Dawley rat assessed as liver necrosis at 4.6 mmol/kg, ip measured after 0.5 to 24 hrs; format: organism-based; details: in vivo; procedure, shortened: as §3
[13] = tested on: Rattus norvegicus; assay: Toxicity in Sprague-Dawley rat assessed as liver necrosis at 11.5 mmol/kg, ip measured after 4 to 24 hrs; format: organism-based; details: in vivo; procedure, shortened: as §3
[14] = tested on: Rattus norvegicus; assay: Toxicity in phenobarbital pretreated Sprague-Dawley rat assessed as liver necrosis at 11.5 mmol/kg, ip measured after 24 hrs; format: organism-based; details: in vivo
[15] = tested on: Rattus norvegicus; assay: Toxicity in Sprague-Dawley rat assessed as liver necrosis at 23 mmol/kg, ip measured after 4 to 24 hrs; format: organism-based; details: in vivo; procedure, shortened: as §3
[16] = tested on: Rattus norvegicus; assay: Toxicity in phenobarbital pretreated Sprague-Dawley rat assessed as liver necrosis at 23 mmol/kg, ip measured after 24 hrs; format: organism-based; details: in vivo
[17] = tested on: Rattus norvegicus; assay: Toxicity in Sprague-Dawley rat assessed as liver necrosis at 4.6 mmol/kg, ip measured after 0.5 to 24 hrs by histopathological/light microscopy analysis (reference value: 0%); format: organism-based; details: in vivo; procedure, shortened: as §3
[18] = tested on: Rattus norvegicus; assay: Toxicity in Sprague-Dawley rat assessed as liver necrosis at 11.5 mmol/kg, ip measured after 0.5 to 24 hrs by histopathological/light microscopy analysis (reference value: 0%); format: organism-based; details: in vivo; procedure, shortened: as §3
[19] = tested on: Rattus norvegicus; assay: Toxicity in Sprague-Dawley rat assessed as liver necrosis at 23 mmol/kg, ip measured after 0.5 to 24 hrs by histopathological/light microscopy analysis (reference value: 0%); format: organism-based; details: in vivo; procedure, shortened: as §3
[20] = tested on: Rattus norvegicus; assay: Toxicity in phenobarbital pretreated Sprague-Dawley rat assessed as liver necrosis at 4.6 mmol/kg, ip measured after 0.5 to 24 hrs by histopathological/light microscopy analysis (reference value: 0%); format: organism-based; details: in vivo; procedure, shortened: as §3
[21] = tested on: Rattus norvegicus; assay: Toxicity in phenobarbital pretreated Sprague-Dawley rat assessed as multiple, discrete foci of liver parenchymal cell necrosis at 11.5 mmol/kg, ip measured after 0.5 to 24 hrs by histopathological/light microscopy analysis (reference value: 0%); format: organism-based; details: in vivo; procedure, shortened: as §3
[22] = tested on: Rattus norvegicus; assay: Toxicity in phenobarbital pretreated Sprague-Dawley rat assessed as multiple, discrete foci of liver parenchymal cell necrosis at 23 mmol/kg, ip measured after 0.5 to 24 hrs by histopathological/light microscopy analysis (reference value: 0%); format: organism-based; details: in vivo; procedure, shortened: as §3
[23] = tested on: Liver; assay: Protein binding in Sprague-Dawley rat liver protein at 4.6 to 23 mmol/kg, ip measured per mg of protein up to 24 hrs by scintillation counting; format: ADME, organism-based; details: in vivo
Procedure, shortened: (§4)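 Male Sprague-Dawley rats, normal or phenobarbital-pretreated (80 mg/kg ip, 3 days), received ip [1-14C]halothane in olive oil (50 µCi/kg). Liver homogenized 1 g/3 ml water at 0 °C. Protein precipitate washed ten times with hot (60 °C) methanol-ether 3:1, then digested in 1 N NaOH and counted. Protein measured by Lowry against BSA. Result expressed as nmol halothane equivalents per mg protein. Blank from [14C]halothane added to control homogenate was subtracted. Six rats.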

[24] = tested on: Rattus norvegicus; assay: Toxicity in Sprague-Dawley rat assessed as serum glutamic pyruvic transaminase level in blood at 4.6 mmol/kg, ip measured after 0.5 to 24 hrs (reference value: 14 +/- 2 IU/L); format: organism-based; details: in vivo
[25] = tested on: Rattus norvegicus; assay: Toxicity in Sprague-Dawley rat assessed as serum glutamic pyruvic transaminase level in blood at 11.5 mmol/kg, ip measured after 0.5 to 24 hrs (reference value: 14 +/- 2 IU/L); format: organism-based; details: in vivo
[26] = tested on: Rattus norvegicus; assay: Toxicity in Sprague-Dawley rat assessed as serum glutamic pyruvic transaminase level in blood at 23 mmol/kg, ip measured after 0.5 to 24 hrs (reference value: 14 +/- 2 IU/L); format: organism-based; details: in vivo
[27] = tested on: Rattus norvegicus; assay: Toxicity in phenobarbital pretreated Sprague-Dawley rat assessed as serum glutamic pyruvic transaminase level in blood at 4.6 mmol/kg, ip measured after 0.5 to 24 hrs (reference value: 15 +/- 2 IU/L); format: organism-based; details: in vivo
[28] = tested on: Rattus norvegicus; assay: Toxicity in phenobarbital pretreated Sprague-Dawley rat assessed as serum glutamic pyruvic transaminase level in blood at 11.5 mmol/kg, ip measured after 0.5 to 24 hrs (reference value: 15 +/- 2 IU/L); format: organism-based; details: in vivo
[29] = tested on: Rattus norvegicus; assay: Toxicity in phenobarbital pretreated Sprague-Dawley rat assessed as serum glutamic pyruvic transaminase level in blood at 23 mmol/kg, ip measured after 0.5 to 24 hrs (reference value: 15 +/- 2 IU/L); format: organism-based; details: in vivo
[30] = tested on: Liver; assay: Protein binding in phenobarbital pretreated Sprague-Dawley rat liver protein at 4.6 to 23 mmol/kg, ip measured per mg of protein up to 24 hrs by scintillation counting; format: ADME, organism-based; details: in vivo; procedure, shortened: as §4
[31] = tested on: Rattus norvegicus; assay: Anesthetic activity in Sprague-Dawley rat assessed as duration of anesthesia at 11.5 mmol/kg, ip; format: functional
Procedure, shortened: (§5)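 Male Sprague-Dawley rats, 100-120 g, fasted overnight before dosing, fed afterwards. Single ip dose of [1-14C]halothane in olive oil (diluted with unlabeled halothane; 50 µCi 14C/kg). Duration of anesthesia recorded in normal and phenobarbital-pretreated rats. Pretreatment was phenobarbital sodium 80 mg/kg ip in water for 3 days, with use on day 4. Six rats per group.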

[32] = tested on: Rattus norvegicus; assay: Anesthetic activity in Sprague-Dawley rat assessed as duration of anesthesia at 23 mmol/kg, ip; format: functional; procedure, shortened: as §5
[33] = tested on: Rattus norvegicus; assay: Anesthetic activity in Sprague-Dawley rat assessed as duration of anesthesia at 4.6 mmol/kg, ip; format: functional, organism-based; details: tested as the 14C-labelled form; procedure, shortened: as §5

For `F[14C](F)(F)C(Cl)Br` (stereo not drawn), the Drug uptake [1] was “Active”, the Drug uptake [2] was “Not Active” and the Drug uptake [3] was “Active”. The Drug uptake [4] was “Not Active”, the Activity [5] was “Non-toxic” and the Activity [6] was “Non-toxic”. The Activity [7] was “Non-toxic”, the Activity [8] was “Non-toxic” and the Activity [9] was “Non-toxic”. The Activity [10] was “Non-toxic”, the Activity [11] was “Non-toxic” and the Activity [12] was “Non-toxic”. The Activity [13] was “Non-toxic”, the Activity [14] was “Toxic” and the Activity [15] was “Non-toxic”. The Activity [16] was “Toxic”, the Activity [17] was 0% and the Activity [18] was 0%. For the same molecule, the Activity [19] was 0%, the Activity [20] was 0% and the Activity [21] was < 6%. For the same molecule, the Activity [22] was 6%, the PB [23] was 0.8 nmol/mg and the Activity [24] was 16 IU/L. It also gave an Activity [25] of 18 IU/L, an Activity [26] of 18 IU/L and an Activity [27] of 19 IU/L. For the same molecule, the Activity [28] was 37 IU/L, the Activity [29] was 58 IU/L and the PB [30] was > 2 nmol/mg. The Time [31] was 1.92 h and the Time [32] was 3.75 h.
`FC(F)(F)C(Cl)Br` (stereo not drawn) was tested, and the Activity [33] was “inactive”.
